The source of these data is ChEMBL document CHEMBL3286281, “Amino derivatives of glycyrrhetinic acid as potential inhibitors of cholinesterases” (Bioorg Med Chem, 2014).

A value given as a limit tells only on which side of the number the result lay.

One data set has as its target Cholinesterase (Equus caballus, UniProt P81908). Description: Inhibition of equine serum BChE using butyrylthiocholine iodide as substrate after 20 mins measured for 1 min interval for 30 mins by Ellman's method. For orientation: Ellman's reagent forms a yellow product with free thiols.
Another data set concerns the target Acetylcholinesterase (Electrophorus electricus, UniProt O42275). Nature of the data set: Inhibition of Electrophorus electricus AChE using acetylthiocholine iodide as substrate after 20 mins measured for 1 min interval for 30 mins by Ellman's method.
The nature of data set [1]: Selectivity ratio of Ki for Electrophorus electricus AChE to Ki for equine serum BChE. The procedure, abridged:
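Ki from Ellman kinetics at pH 8.0 and 30 °C after 20 min enzyme–inhibitor–DTNB preincubation. Inhibitor at several concentrations plus a water blank; ATChI or BTChI at 0.9375, 0.625, 0.325 and 0.1875 mM. A415 read every 1 min for 30 min, in triplicate. Ki from Lineweaver-Burk, Dixon and Cornish-Bowden plots; F = Ki(AChE)/Ki(BChE).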

Data set [2] in a line: Solubility of the compound. The class given is physicochemical.

Chain of Cholinesterase (P81908 whole entry): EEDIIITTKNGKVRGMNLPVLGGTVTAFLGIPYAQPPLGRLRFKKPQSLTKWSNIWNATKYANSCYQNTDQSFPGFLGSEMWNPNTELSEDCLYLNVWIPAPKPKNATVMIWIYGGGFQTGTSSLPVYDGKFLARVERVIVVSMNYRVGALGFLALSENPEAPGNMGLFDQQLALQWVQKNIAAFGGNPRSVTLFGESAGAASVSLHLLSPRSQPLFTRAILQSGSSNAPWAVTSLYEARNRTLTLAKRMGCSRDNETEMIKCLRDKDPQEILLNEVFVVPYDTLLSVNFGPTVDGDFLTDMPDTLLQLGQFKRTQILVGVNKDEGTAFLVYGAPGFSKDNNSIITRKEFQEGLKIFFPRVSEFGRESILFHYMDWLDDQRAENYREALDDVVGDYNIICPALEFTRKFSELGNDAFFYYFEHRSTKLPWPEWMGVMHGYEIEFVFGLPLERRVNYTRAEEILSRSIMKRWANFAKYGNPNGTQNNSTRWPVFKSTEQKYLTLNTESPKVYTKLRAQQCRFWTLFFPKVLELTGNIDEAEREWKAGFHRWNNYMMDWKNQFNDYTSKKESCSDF
Chain of Acetylcholinesterase (O42275 whole entry): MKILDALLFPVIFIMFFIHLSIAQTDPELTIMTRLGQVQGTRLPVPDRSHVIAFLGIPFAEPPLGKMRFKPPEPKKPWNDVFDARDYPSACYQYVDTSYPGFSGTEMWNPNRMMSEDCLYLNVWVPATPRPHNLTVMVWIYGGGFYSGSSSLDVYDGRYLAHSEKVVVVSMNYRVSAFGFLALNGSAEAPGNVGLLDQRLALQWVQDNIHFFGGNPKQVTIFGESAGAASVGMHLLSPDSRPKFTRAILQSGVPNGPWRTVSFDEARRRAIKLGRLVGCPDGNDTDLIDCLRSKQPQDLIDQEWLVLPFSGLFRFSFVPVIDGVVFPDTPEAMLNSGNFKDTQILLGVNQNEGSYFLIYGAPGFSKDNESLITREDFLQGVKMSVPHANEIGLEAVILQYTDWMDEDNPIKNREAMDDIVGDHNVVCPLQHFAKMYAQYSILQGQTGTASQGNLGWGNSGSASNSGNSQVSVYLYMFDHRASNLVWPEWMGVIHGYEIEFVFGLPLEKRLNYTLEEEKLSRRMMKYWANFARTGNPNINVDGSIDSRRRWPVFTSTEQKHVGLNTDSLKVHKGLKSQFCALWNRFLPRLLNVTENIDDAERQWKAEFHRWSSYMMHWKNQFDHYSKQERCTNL

As to `COC(=O)[C@@]1(C)CC[C@]2(C)CC[C@]3(C)C(=CC(=O)[C@@H]4[C@@]5(C)CC[C@H](OC(=O)CN)C(C)(C)[C@@H]5CC[C@]43C)[C@@H]2C1`, the figures for the Ki on Cholinesterase and at Acetylcholinesterase were greater than 100 µM and 19.8 µM, respectively. For the same molecule, the Ratio Ki in data set [1] is less than 0.2.

Turning to `COC(=O)[C@@]1(C)CC[C@]2(C)CC[C@]3(C)C(=CC(=O)[C@@H]4[C@@]5(C)CC[C@H](OC(=O)[C@@H](C)N)C(C)(C)[C@@H]5CC[C@]43C)[C@@H]2C1`, the Ki (usually the dissociation constant of the complex between target and ligand, obtained from inhibition or displacement) at Cholinesterase is greater than 100 µM; on Acetylcholinesterase, 17.7 µM. In addition, the Ratio Ki in data set [1] was less than 0.18.

Turning to `CC1(C)[C@@H](O)CC[C@]2(C)[C@H]3C(=O)C=C4[C@@H]5C[C@@](C)(C(=O)NCCCCCN)CC[C@]5(C)CC[C@@]4(C)[C@]3(C)CC[C@@H]12`, the Ki on Cholinesterase and on Acetylcholinesterase was greater than 100 µM throughout.

Regarding `COC(=O)[C@@]1(C)CC[C@]2(C)CC[C@]3(C)C(=CC(=O)[C@@H]4[C@@]5(C)CC[C@H](OC(=O)[C@@H](N)CCC(=O)O)C(C)(C)[C@@H]5CC[C@]43C)[C@@H]2C1`, the Ki at Cholinesterase is greater than 100 µM; on Acetylcholinesterase, 18.9 µM. For the same molecule, in data set [1], the Ratio Ki is less than 0.19.

For the molecule `C[C@H](N)C(=O)O[C@H]1CC[C@]2(C)[C@H]3C(=O)C=C4[C@@H]5C[C@@](C)(C(=O)O)CC[C@]5(C)CC[C@@]4(C)[C@]3(C)CC[C@H]2C1(C)C`, the Ki is greater than 100 µM on Cholinesterase and 24 µM at Acetylcholinesterase. The Ratio Ki in data set [1] is less than 0.24.

On to `COC(=O)C[C@H](N)C(=O)O[C@H]1CC[C@]2(C)[C@H]3C(=O)C=C4[C@@H]5C[C@@](C)(C(=O)OC)CC[C@]5(C)CC[C@@]4(C)[C@]3(C)CC[C@H]2C1(C)C`, for which the solubility result in data set [2] was “Insoluble”.

On to `COC(=O)[C@@]1(C)CC[C@]2(C)CC[C@]3(C)C(=CC(=O)[C@@H]4[C@@]5(C)CC[C@H](OC(=O)[C@@H]6CCCN6)C(C)(C)[C@@H]5CC[C@]43C)[C@@H]2C1`, for which the Ki was greater than 100 µM on Cholinesterase and 23.5 µM on Acetylcholinesterase. The Ratio Ki in data set [1] was less than 0.24.

Turning to `COC(=O)[C@@]1(C)CC[C@]2(C)CC[C@]3(C)C(=CC(=O)[C@@H]4[C@@]5(C)CC[C@H](OC(=O)[C@@H](N)CCCCN)C(C)(C)[C@@H]5CC[C@]43C)[C@@H]2C1`, the values for the Ki at Cholinesterase and on Acetylcholinesterase were greater than 100 µM and 20 µM, respectively. Moreover, the Ratio Ki in data set [1] is less than 0.2.

On to `CC1(C)[C@@H](O)CC[C@]2(C)[C@H]3C(=O)C=C4[C@@H]5C[C@@](C)(C(=O)OC/C=C/CBr)CC[C@]5(C)CC[C@@]4(C)[C@]3(C)CC[C@@H]12`, for which the Ki on Cholinesterase was greater than 40 µM; at Acetylcholinesterase, 29.6 µM. The Ratio Ki in data set [1] is less than 0.74.

In the case of `CC1(C)[C@@H](O)CC[C@]2(C)[C@H]3C(=O)C=C4[C@@H]5C[C@@](C)(C(=O)NCCCCN)CC[C@]5(C)CC[C@@]4(C)[C@]3(C)CC[C@@H]12`, the figures for the Ki on Cholinesterase and at Acetylcholinesterase were 74.3 µM and 41.8 µM, respectively. For the same molecule, the Ratio Ki in data set [1] worked out at 0.56.

Turning to `COC(=O)[C@@]1(C)CC[C@]2(C)CC[C@]3(C)C(=CC(=O)[C@@H]4[C@@]5(C)CC[C@H](OC(=O)[C@@H](N)CC(C)C)C(C)(C)[C@@H]5CC[C@]43C)[C@@H]2C1`, in data set [2], the solubility entry is recorded as “Insoluble”.

In the case of `COC(=O)[C@@]1(C)CC[C@]2(C)CC[C@]3(C)C(=CC(=O)[C@@H]4[C@@]5(C)CC[C@H](OC(=O)[C@H](C)N)C(C)(C)[C@@H]5CC[C@]43C)[C@@H]2C1` [listing 1 of 3 here], the Ratio Ki in data set [1] was less than 0.21.

Consider `CC1(C)[C@@H](OC(=O)CN)CC[C@]2(C)[C@H]3C(=O)C=C4[C@@H]5C[C@@](C)(C(=O)O)CC[C@]5(C)CC[C@@]4(C)[C@]3(C)CC[C@@H]12`, for which the Ki on Cholinesterase and at Acetylcholinesterase was greater than 100 µM in each case.

Take `CC1(C)[C@@H](O)CC[C@]2(C)[C@H]3C(=O)C=C4[C@@H]5C[C@@](C)(C(=O)O)CC[C@]5(C)CC[C@@]4(C)[C@]3(C)CC[C@@H]12` [ENOXOLONE]: the Ki on Cholinesterase and at Acetylcholinesterase was greater than 100 µM each time.

As to `CCOC(=O)[C@@]1(C)CC[C@]2(C)CC[C@]3(C)C(=CC(=O)[C@@H]4[C@@]5(C)CC[C@H](OC(=O)[C@H](N)Cc6c[nH]c7ccccc67)C(C)(C)[C@@H]5CC[C@]43C)[C@@H]2C1`, the inhibition constant Ki on Cholinesterase is greater than 100 µM; on Acetylcholinesterase, 11.7 µM. The Ratio Ki in data set [1] was less than 0.12.

For `COC(=O)[C@@]1(C)CC[C@]2(C)CC[C@]3(C)C(=CC(=O)[C@@H]4[C@@]5(C)CC[C@H](OC(=O)[C@@H](N)CSCc6ccccc6)C(C)(C)[C@@H]5CC[C@]43C)[C@@H]2C1`, the Ki on Cholinesterase is greater than 100 µM; on Acetylcholinesterase, 40.6 µM. Also, the Ratio Ki in data set [1] was less than 0.41.

Turning to `CCOC(=O)[C@@]1(C)CC[C@]2(C)CC[C@]3(C)C(=CC(=O)[C@@H]4[C@@]5(C)CC[C@H](OC(=O)[C@H](Cc6ccccc6)NC(=O)OC(C)(C)C)C(C)(C)[C@@H]5CC[C@]43C)[C@@H]2C1`, the Ki on Cholinesterase and on Acetylcholinesterase was greater than 2 µM each time.

In the case of `C=CCCOC(=O)[C@@]1(C)CC[C@]2(C)CC[C@]3(C)C(=CC(=O)[C@@H]4[C@@]5(C)CC[C@H](O)C(C)(C)[C@@H]5CC[C@]43C)[C@@H]2C1`, the figures for the Ki at Cholinesterase and at Acetylcholinesterase were greater than 100 µM and 14.9 µM, respectively. Also, the Ratio Ki in data set [1] is less than 0.15.

For `COC(=O)[C@@]1(C)CC[C@]2(C)CC[C@]3(C)C(=CC(=O)[C@@H]4[C@@]5(C)CC[C@H](OC(=O)[C@@H](N)CCCN)C(C)(C)[C@@H]5CC[C@]43C)[C@@H]2C1`, in data set [2], the solubility entry is reported as “Insoluble”.

On to `COC(=O)[C@@]1(C)CC[C@]2(C)CC[C@]3(C)C(=CC(=O)[C@@H]4[C@@]5(C)CC[C@H](OC(=O)[C@@H](N)C(C)C)C(C)(C)[C@@H]5CC[C@]43C)[C@@H]2C1`, for which the solubility entry in data set [2] is “Insoluble”.

With `CCOC(=O)[C@@]1(C)CC[C@]2(C)CC[C@]3(C)C(=CC(=O)[C@@H]4[C@@]5(C)CC[C@H](OC(=O)[C@@H](N)Cc6ccccc6)C(C)(C)[C@@H]5CC[C@]43C)[C@@H]2C1`, the results for the Ki at Cholinesterase and at Acetylcholinesterase were greater than 100 µM and 13.7 µM, respectively. Moreover, in data set [1], the Ratio Ki is less than 0.14.

For the molecule `CNCC(=O)O[C@H]1CC[C@]2(C)[C@H]3C(=O)C=C4[C@@H]5C[C@@](C)(C(=O)OC)CC[C@]5(C)CC[C@@]4(C)[C@]3(C)CC[C@H]2C1(C)C`, the Ki at Cholinesterase is greater than 100 µM; at Acetylcholinesterase it was 20.4 µM. For the same molecule, the Ratio Ki in data set [1] is less than 0.21.

Turning to `COC(=O)[C@@]1(C)CC[C@]2(C)CC[C@]3(C)C(=CC(=O)[C@@H]4[C@@]5(C)CC[C@H](OC(=O)[C@@H](N)Cc6ccccc6)C(C)(C)[C@@H]5CC[C@]43C)[C@@H]2C1`, the results for the Ki at Cholinesterase and at Acetylcholinesterase were greater than 100 µM and 20.7 µM, respectively. For the same molecule, the Ratio Ki in data set [1] is less than 0.21.

Turning to `COC(=O)CC[C@H](N)C(=O)O[C@H]1CC[C@]2(C)[C@H]3C(=O)C=C4[C@@H]5C[C@@](C)(C(=O)OC)CC[C@]5(C)CC[C@@]4(C)[C@]3(C)CC[C@H]2C1(C)C`, the solubility result in data set [2] was “Insoluble”.

As for `COC(=O)[C@@]1(C)CC[C@]2(C)CC[C@]3(C)C(=CC(=O)[C@@H]4[C@@]5(C)CC[C@H](OC(=O)[C@H](C)N)C(C)(C)[C@@H]5CC[C@]43C)[C@@H]2C1` [listing 2 of 3 here], the solubility entry in data set [2] was “Insoluble”.

Turning to `COC(=O)[C@@]1(C)CC[C@]2(C)CC[C@]3(C)C(=CC(=O)[C@@H]4[C@@]5(C)CC[C@H](OC(=O)[C@@H](N)CC(=O)O)C(C)(C)[C@@H]5CC[C@]43C)[C@@H]2C1`, the Ki was greater than 100 µM on Cholinesterase and 16.2 µM at Acetylcholinesterase. In data set [1], the Ratio Ki was less than 0.16.

Take `CC(C)(C)OC(=O)NCCCNC(=O)[C@@]1(C)CC[C@]2(C)CC[C@]3(C)C(=CC(=O)[C@@H]4[C@@]5(C)CC[C@H](O)C(C)(C)[C@@H]5CC[C@]43C)[C@@H]2C1`: the Ki on Cholinesterase and on Acetylcholinesterase was greater than 10 µM throughout.

As for `CC1(C)[C@@H](O)CC[C@]2(C)[C@H]3C(=O)C=C4[C@@H]5C[C@@](C)(C(=O)OCCBr)CC[C@]5(C)CC[C@@]4(C)[C@]3(C)CC[C@@H]12`, the inhibitory constant (Ki) at Cholinesterase was greater than 100 µM; on Acetylcholinesterase, 23.8 µM. Further, in data set [1], the Ratio Ki is less than 0.24.

With `CC1(C)[C@@H](O)CC[C@]2(C)[C@H]3C(=O)C=C4[C@@H]5C[C@@](C)(C(=O)NCCN)CC[C@]5(C)CC[C@@]4(C)[C@]3(C)CC[C@@H]12`, the Ki at Cholinesterase and on Acetylcholinesterase was greater than 100 µM throughout.

Turning to `COC(=O)[C@@]1(C)CC[C@]2(C)CC[C@]3(C)C(=CC(=O)[C@@H]4[C@@]5(C)CC[C@H](OC(=O)[C@@H](N)CC(=O)OCc6ccccc6)C(C)(C)[C@@H]5CC[C@]43C)[C@@H]2C1`, the Ki is greater than 100 µM on Cholinesterase and 28.1 µM on Acetylcholinesterase. Moreover, in data set [1], the Ratio Ki is less than 0.28.

As to `CC[C@H](C)[C@H](N)C(=O)O[C@H]1CC[C@]2(C)[C@H]3C(=O)C=C4[C@@H]5C[C@@](C)(C(=O)OC)CC[C@]5(C)CC[C@@]4(C)[C@]3(C)CC[C@H]2C1(C)C`, in data set [2], the solubility entry is listed as “Insoluble”.

As to `CC1(C)[C@@H](O)CC[C@]2(C)[C@H]3C(=O)C=C4[C@@H]5C[C@@](C)(C(=O)O/C(=N\C6CCCCC6)NC6CCCCC6)CC[C@]5(C)CC[C@@]4(C)[C@]3(C)CC[C@@H]12`, the Ki on Cholinesterase and on Acetylcholinesterase was greater than 10 µM each time.

Take `COC(=O)[C@@]1(C)CC[C@]2(C)CC[C@]3(C)C(=CC(=O)[C@@H]4[C@@]5(C)CC[C@H](OC(=O)[C@H](C)N)C(C)(C)[C@@H]5CC[C@]43C)[C@@H]2C1` [listing 3 of 3 here]: the Ki was greater than 100 µM on Cholinesterase and 20.8 µM on Acetylcholinesterase.
